Source: PubChem
A selection: hits, their analogues and other compounds. The true share with any hit is near 1.2%.
Efflux pump mplx – inhibitors of Candida antifungal efflux pumps expressed in yeast | AID 485275 | S. cerevisiae Candida pump triplex, Nile Red efflux | 330,000 tested, 0.44% active | inhibition, % at 10 µM;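 active = plate passing quality check with inhibition over a set limit, or well fluorescence over plate mean plus 4 SD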;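 also: Nile Red retained in pooled yeast measured as flow cytometry median fluorescence; 0% = buffer negative control and 100% = Enniatin B positive control; higher means more Nile Red kept so more efflux inhibition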
FN deposit inh – fibronectin deposition inhibition; AH1F fibroblasts, Alexa488-fibronectin deposition fluorescence, overnight; inhibition, % at 12.6 µM; 350,000 tested, 0.086% active; AID 743247;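 active = mean inhibition across replicates of 30% or more, regardless of how many single replicates reach that level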;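 also: positive control wells lacked labelled fibronectin entirely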
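Material: AH1F fibroblasts assembling fluorescent fibronectin matrix; amount: 10000 AH1F cells/well; medium: DMEM, 2% serum; reagent: Alexa488-fibronectin, 24 nM final in well; dosing: single compound dose, delivered by pin transfer; incubation: 1 h adhesion, overnight exposure; detection: fluorescence after three HBSS washes, excitation 485 nm, emission 525 nm; measure: fibronectin deposition inhibition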
SR-BI DiI inh – blocks mouse SR-BI lipid uptake from DiI-HDL | Q61009 | ldlA[mSR-BI] CHO cells, DiI-HDL uptake fluorescence, 3 h | 320,000 tested, 0.96% active | inhibition, % at 12.5 µM;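 active = mean replicate inhibition of at least 70% and a set share of replicates each scoring 70 or more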;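 also: 0% = median of neutral control wells and 100% = median of positive control wells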
Target sequence (Q61009 whole entry, looked up): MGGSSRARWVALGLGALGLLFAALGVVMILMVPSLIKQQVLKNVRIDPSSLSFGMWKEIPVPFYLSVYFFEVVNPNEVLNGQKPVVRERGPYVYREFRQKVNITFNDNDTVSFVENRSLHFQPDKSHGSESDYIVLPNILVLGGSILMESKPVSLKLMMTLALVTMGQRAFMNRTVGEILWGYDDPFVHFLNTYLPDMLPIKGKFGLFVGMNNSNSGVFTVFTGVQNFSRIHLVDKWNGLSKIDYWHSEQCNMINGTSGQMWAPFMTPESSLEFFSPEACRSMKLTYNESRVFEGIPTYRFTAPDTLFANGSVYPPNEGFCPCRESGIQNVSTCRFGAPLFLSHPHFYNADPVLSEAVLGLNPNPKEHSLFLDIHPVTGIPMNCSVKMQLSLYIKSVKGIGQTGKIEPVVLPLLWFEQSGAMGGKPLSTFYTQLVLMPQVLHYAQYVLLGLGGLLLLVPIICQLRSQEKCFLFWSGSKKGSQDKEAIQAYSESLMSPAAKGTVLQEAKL
CaV13 FRET inh – Disruptors of the CACNA1D IQ motif to Ca2+-dependent inactivation inhibitor domain association, primary screening, Förster resonance energy transfer in intact living …. HEK cells, CFP/YFP FRET ICDI-IQ, plate reader, 10 min; percent FRET-ratio fall versus neutral wells. inhibition, % at 12.3 µM. 340,000 tested, 0.098% active;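 active = mean replicate inhibition of at least 30% and at least 1% of replicates passing that level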;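 also: 0% = median of the neutral control wells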
SR-BI uptake up – enhances SR-BI lipid uptake from DiI-HDL; CHO ldlA[mSR-BI] cells, DiI-HDL uptake fluorescence, 3 h; 100 = double the neutral-control signal; activation, % at 12.5 µM; 320,000 tested, 0.096% active; AID 504775;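 active = mean replicate activation of at least 60% and every replicate at or above 60%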;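 also: 0% = median plate neutral-control signal and 100% = twice that signal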
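Assay system: CHO ldlA[mSR-BI] cells, LDL receptor-null, SR-BI overexpressing; medium: Ham's F12 with 0.5% BSA, HEPES 25 mM, pH 7.4; also added: DiI-HDL 10 µg/mL; timing: 3 h uptake period with compound, 37 °C; signal: DiI fluorescence, bottom read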
Yeast cmpd fluor – counter-screen for efflux pump inhibitors: compound fluorescence. shares compounds with Efflux pump mplx. S. cerevisiae AD/pABC3, flow cytometry. fluorescence ratio to DMSO, % at 10 µM. 1,700 tested, 4% active. AID 588517;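 active = fluorescence ratio to DMSO above its plate's cutoff, the plate mean ratio plus 5 SD, cut at about 210% in these data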;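 also: unstained yeast with no Nile Red so the signal is compound autofluorescence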
CaMdr1 efflux inh – Candida Mdr1 efflux pump inhibition; shares compounds with Efflux pump mplx; 1,700 tested, 1% active; AID 588518; S. cerevisiae AD/CaMDR1, Nile Red efflux, flow cytometry; inhibition, % at 10 µM; in the data active = inhibition above about 26%;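 also: 0% = DMSO vehicle and 100% = reference inhibitor; higher means more Nile Red retained so more efflux inhibition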
CaCdr2 efflux inh – inhibitors of Candida albicans Cdr2 efflux pump. Nile Red retention ratio vs DMSO, % at 10 µM. AID 588520. S. cerevisiae AD/CaCDR2, Nile Red retention, flow cytometry. shares compounds with Efflux pump mplx. 1,700 tested, 4% active; in the data active = Nile Red retention ratio vs DMSO above about 190%;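 also: higher ratio means more blocking of Cdr2 efflux of the dye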
CaCdr1 efflux inh – Candida Cdr1 efflux pump inhibition | shares compounds with Efflux pump mplx | S. cerevisiae AD/CaCDR1, Nile Red efflux, flow cytometry | inhibition, % at 10 µM | 1,700 tested, 1% active | AID 588522;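 active = inhibition above the screen-wide mean plus twice its standard deviation, cut at about 32% in these data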
Numbers without * were called inactive; . = no result shown; + = active, no number.

SMILES	Efflux pump mplx	FN deposit inh	SR-BI DiI inh	CaV13 FRET inh	SR-BI uptake up	Yeast cmpd fluor	CaMdr1 efflux inh	CaCdr2 efflux inh	CaCdr1 efflux inh
O=C(O)CCN1C(=O)/C(=C/c2ccc(-c3nc4ccccc4s3)o2)SC1=S	1.9*	.	-1	-3	1	137	0	+	0
O=C1N[C@@H](Cc2ccccc2)C(=O)N2[C@H]1C[C@]1([C@]34C[C@H]5C(=O)N[C@@H](Cc6ccccc6)C(=O)N5[C@H]3N(S(=O)(=O)c3ccccc3)c3ccccc34)c3ccccc3N(S(=O)(=O)c3ccccc3)[C@H]21	0.8*	-24	-16	-15	16	105	1	104	1
Cc1nnc(NC(=O)CSc2cn(Cc3ccccc3)c3ccccc23)s1	0	-3	20	-5	-20	.	.	.	.
COc1ccc(-n2ncc3c2CC(C)(C)CC3NC(=O)c2cn[nH]c2)cc1 (configuration not stated)	0	.	-1	.	1	97	0	82	0
COc1ccc(-c2nc(C(N)=O)c3[nH]c(=O)n(-c4ccccc4OC)c3n2)c(OC)c1	0	4	-5	-5	5	99	0	92	0
C[C@@H]1CN([C@H](C)CO)C(=O)CCCn2nncc2CO[C@H]1CN(C)C(=O)Nc1ccccc1F	.	-1	.	.	.	.	.	.	.
COCCNC(=O)C[C@@H]1CC[C@@H]2[C@@H](COc3ccc(NC(C)=O)cc3C(=O)N2C)O1	.	-12	.	.	.	.	.	.	.
Cc1cc(/C([O-])=C(/C(=S)Nc2ccc(F)cc2)[n+]2ccccc2)c(C)n1-c1ccc(F)cc1	0	.	-2	.	2	.	.	.	.
CC(=O)c1c(C)[nH]c(C(=O)OCC(=O)Nc2cccc(S(=O)(=O)N3CCCC3)c2)c1C	0	-7	45	-3	-45	.	.	.	.
C[C@H]1COCn2nncc2CC[C@H](C)C(=O)N1	.	9	.	.	.	.	.	.	.
COc1ccc(Nc2nnc(Cc3ccccc3)c(=O)[nH]2)c(OC)c1	0.5*	0	6	-4	-6	100	0	104	0
COc1cccc(NC(=S)N2CCN(c3ccccn3)CC2)c1	16*	4	-22	-3	22	100	0	107	0
Cc1ccc(C)c(N2CCN(C(=O)C3CCCN(c4ncnc5c4nc4n5CCCCC4)C3)CC2)c1 (configuration not stated)	2.5*	2	-13	-3	13	79	0	+	0
O=C(O)C[C@@H]1C=C[C@@H](NC(=O)c2ccncc2)[C@H](CO)O1	.	-1	.	.	.	.	.	.	.
COc1cccc(/C=N/Nc2ncnc(Cl)c2N)c1O	0	4	10	-20	-10	.	.	.	.
CCCNC(=O)N[C@H]1CC[C@@H](CC(=O)NC2CCCCC2)O[C@@H]1CO	.	2	.	.	.	.	.	.	.
COc1cccc(C(=O)Nc2ccc3c(c2)C(=O)N(C)[C@@H]2CC[C@@H](CC(=O)NCC4CC4)O[C@H]2CO3)c1	.	-1	.	.	.	.	.	.	.
CC(=C/C(=O)O)/C=C/c1ccco1	2.4*	3	3	22	-3	99	0	94	0
COc1ncccc1C(=O)NC1CCCc2c1cnn2-c1cc(C)cc(C)c1 (configuration not stated)	0	6	33	-3	-33	100	0	108	0
CNC(=S)N1CCc2cc(OC)c(OC)cc2C1	0	0	-1	-6	1	108	0	106	0
COc1ccccc1-c1ccc([C@H]2[C@@H](CO)N(C(=O)C3CCCC3)[C@H]2C#N)cc1	.	7	.	.	.	.	.	.	.
CO[C@H]1CN(C)C(=O)c2cc(NS(=O)(=O)CC(F)(F)F)ccc2OC[C@@H](C)N(CC2CCCCC2)C[C@@H]1C	.	1	.	.	.	.	.	.	.
